Data reported in ChEMBL document CHEMBL5370635, “Structure-Based Design and Synthesis of Potent and Selective KRAS G12D Inhibitors” (ACS Med Chem Lett, 2023).

Columns and labels:
[1] = biological target: T1, GTPase KRas (Homo sapiens, UniProt P01116); experiment: Inhibition of wild-type GDP-bound biotinylated-KRAS (unknown origin) assessed as suppression of SOS1-mediated nucleotide exchange by measuring reduction in KRAS-RAF RBD complex formation preincubated for 60 mins followed by SOS1 addition and further incubated for 60 mins and subsequent addition of KRAS-RAF RBD mixture measured after 30 to 60 mins by FRET assay
[2] = biological target: T2, GTPase KRas (Homo sapiens, UniProt P01116, G12D); experiment: Inhibition of KRAS G12D mutant in human ASPC1 cells assessed as reduction in ERK phosphorylation measured after 4 hrs by HTRF assay; assay type: cell-based
[3] = biological target: T2, GTPase KRas; experiment: Inhibition of GDP-bound biotinylated-KRAS G12D mutant (1 to 169 residues) (unknown origin) assessed as suppression of SOS1-mediated nucleotide exchange by measuring reduction in KRAS G12D mutant-RAF RBD complex formation preincubated for 60 mins followed by SOS1 addition and further incubated for 60 mins and subsequent addition of KRAS G12D mutant-RAF RBD mixture measured after 30 to 60 mins by FRET assay
[4] = system: GTPase KRas (Homo sapiens), P01116 [G12D]; experiment: Thermal stabilization of GDP-bound KRAS G12D mutant (1 to 169 residues) (unknown origin) assessed as melting temperature incubated for 1 hrs by differential scanning fluorimetry assay
[5] = biological target: T1, GTPase KRas; experiment: Thermal stabilization of wild-type GDP-bound KRAS (1 to 169 residues) (unknown origin) assessed as melting temperature incubated for 1 hrs by differential scanning fluorimetry assay
[6] = Antiproliferative activity against human Panc 04.03 cells assessed as reduction in cell viability measured after 5 days by Cell-Titer Glo assay; assay type: functional, cell-based; settings: Panc 04.03, 120 h
[7] = system: ASPC1; experiment: Antitumor activity against human ASPC1 cells xenografted in mouse assessed as inhibition of tumor growth at 10 mg/kg bid for 28 days relative to control; assay type: functional; settings: ASPC1, 672 h, time 28 day, read-out: TGI
In short: (§1)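 Mice bearing AsPC-1 (KRAS G12D pancreatic ductal adenocarcinoma) xenografts were given repeated twice-daily doses of 3, 10 or 20 mg/kg alongside a vehicle control group, with n = 8 per group. Tumor growth inhibition or regression was assessed against vehicle, with body weight also tracked. Group means were reported with SEM, and P values were calculated versus vehicle.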

[8] = Toxicity in human ASPC1 cell xenografted mouse at 3 to 20 mg/kg bid administered for 28 days; assay type: organism-based; settings: in vivo, 672 h, dose 3-20 mg/kg, time 28 day
In short: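 Mice bearing AsPC-1 KRAS G12D PDAC xenografts dosed BID at 3, 10 or 20 mg/kg alongside a vehicle control group. Body weight change tracked over the treatment period together with tumour growth. Group means, n = 8, with SEM.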

[9] = system: ASPC1; experiment: Antiproliferative activity against human ASPC1 cells assessed as reduction in cell viability measured after 5 days by Cell-Titer Glo assay; assay type: functional, cell-based; settings: ASPC1, 120 h
In short: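 AsPC-1 PDAC cells (KRAS G12D) grown in three-dimensional culture; viability read by Cell-Titer Glo luminescence.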

[10] = system: HPAF-II; experiment: Antiproliferative activity against human HPAF-II cells assessed as reduction in cell viability measured after 5 days by Cell-Titer Glo assay; assay type: functional, cell-based; settings: 120 h
[11] = Antiproliferative activity against RAS initiative G12D cells assessed as reduction in cell viability after 5 days of treatment by Cell-Titer Glo assay; assay type: functional, cell-based; settings: Homo sapiens, 120 h
[12] = system: SK-LU-1; experiment: Antiproliferative activity against human SK-LU-1 cells assessed as reduction in cell viability measured after 5 days by Cell-Titer Glo assay; assay type: functional, cell-based; settings: SK-LU-1, 120 h
[13] = system: AGS; experiment: Antiproliferative activity against human AGS cells assessed as reduction in cell viability measured after 5 days by Cell-Titer Glo assay; assay type: functional, cell-based; settings: 120 h
[14] = system: LS-513; experiment: Antiproliferative activity against human LS-513 cells assessed as reduction in cell viability measured after 5 days by Cell-Titer Glo assay; assay type: functional, cell-based; settings: LS-513, 120 h
[15] = system: ASPC1; experiment: Antitumor activity against human ASPC1 cells xenografted in mouse assessed as tumor regression at 20 mg/kg bid for 28 days relative to control; assay type: functional; settings: time 28 day; in short: as §1
[16] = Antiproliferative activity against human GP2d cells assessed as reduction in cell viability measured after 5 days by Cell-Titer Glo assay; assay type: functional, cell-based; settings: 120 h
[17] = Selectivity ratio of IC50 for RAS initiative wild-type cells to IC50 for RAS initiative G12D cells; assay type: functional
[18] = Antiproliferative activity against human SNU-1033 cells assessed as reduction in cell viability measured after 5 days by Cell-Titer Glo assay; assay type: functional, cell-based; settings: SNU-1033, 120 h
[19] = system: HPAC; experiment: Antiproliferative activity against human HPAC cells assessed as reduction in cell viability measured after 5 days by Cell-Titer Glo assay; assay type: functional, cell-based; settings: 120 h
[20] = system: ASPC1; experiment: Antitumor activity against human ASPC1 cells xenografted in mouse assessed as inhibition of tumor growth at 3 mg/kg bid for 28 days relative to control; assay type: functional; settings: ASPC1, 672 h, time 28 day, read-out: TGI; in short: as §1
[21] = Antiproliferative activity against RAS initiative wild-type cells assessed as reduction in cell viability after 5 days of treatment by Cell-Titer Glo assay; assay type: functional, cell-based; settings: Homo sapiens, 120 h
[22] = organism: Homo sapiens; experiment: Selectivity ratio of IC50 for wild-type GDP-bound biotinylated-KRAS (unknown origin) to IC50 for GDP-bound biotinylated-KRAS G12D mutant (1 to 169 residues) (unknown origin)
[23] = system: ASPC1; experiment: Antitumor activity against human ASPC1 cells xenografted in mouse assessed as inhibition of tumor growth at 20 mg/kg bid for 28 days relative to control; assay type: functional; design: scale not given: the % may be the effect or the level left; settings: time 28 day; in short: as §1

SMILES	IC50 [1]	IC50 [2]	IC50 [3]	ΔTm [4]	ΔTm [5]	other results
Cc1cc(N)nc(-c2c(Cl)cc3c(N4C[C@H]5CC[C@@H](C4)N5)nc(OCC45CCCN4CCC5)nc3c2F)c1C(F)(F)F	0.214 µM	0.928 µM	0.0021 µM	10.9 °C	4.6 °C	
N#Cc1c(N)sc2c(F)ccc(-c3c(C(F)(F)F)cc4c(N5C[C@H]6CC[C@@H](C5)N6)nc(OC[C@@]56CCCN5C[C@H](F)C6)nc4c3F)c12	0.0039 µM	0.0021 µM	0.00086 µM	20.8 °C	8.3 °C	IC50 [6]: 0.0106 µM; inhibition in vivo at 10 mg/kg [7]: 77%; Activity [8]: Non-Toxic; IC50 [9]: 0.0035 µM; IC50 [10]: 0.0072 µM; IC50 [11]: 0.0058 µM; IC50 [12]: 0.0005 µM; IC50 [13]: 0.0007 µM; IC50 [14]: 0.002 µM; Activity [15]: 54%; IC50 [16]: 0.0002 µM; Ratio IC50 [17]: >100; IC50 [18]: 0.623 µM; IC50 [19]: 0.0018 µM; inhibition in vivo at 3 mg/kg [20]: 51%; IC50 [21]: 0.978 µM
N#Cc1c(N)sc2c(F)ccc(-c3c(Cl)cc4c(N5C[C@H]6CC[C@@H](C5)N6)nc(OCC5(CN6CC[C@@H](F)C6)CC5)nc4c3F)c12	0.0092 µM	0.03 µM	0.001 µM	17.8 °C	12 °C	
N#Cc1c(N)sc2c(F)ccc(-c3c(Cl)cc4c(N5C[C@H]6CC[C@@H](C5)N6)ncnc4c3F)c12	> 1 µM	1.08 µM	0.00532 µM	7.4 °C	3.7 °C	Ratio IC50 [22]: 188
Nc1nc2c(-c3c(Cl)cc4c(N5C[C@H]6CC[C@@H](C5)N6)nc(OC[C@@]56CCCN5C[C@H](F)C6)nc4c3F)ccc(F)c2s1	0.0396 µM	0.149 µM	0.0038 µM	14.7 °C	7.2 °C	
C#Cc1c(F)ccc2cc(O)cc(-c3ncc4c(N5C[C@H]6CC[C@@H](C5)N6)nc(OC[C@@]56CCCN5C[C@H](F)C6)nc4c3F)c12 [MRTX-1133]						IC50 [6]: 0.0276 µM; inhibition in vivo at 10 mg/kg [7]: 83%; Activity [8]: Non-Toxic; IC50 [9]: 0.011 µM; IC50 [10]: 0.0149 µM; IC50 [11]: 0.0164 µM; IC50 [12]: 0.0027 µM; IC50 [13]: 0.0032 µM; IC50 [14]: 0.0081 µM; IC50 [16]: 0.0004 µM; Ratio IC50 [17]: >100; IC50 [18]: 4.98 µM; IC50 [19]: 0.0042 µM; Activity [23]: 94%; inhibition in vivo at 3 mg/kg [20]: 61%; IC50 [21]: 6.47 µM
Nc1cc2cccc(F)c2c(-c2c(Cl)cc3c(N4C[C@H]5CC[C@@H](C4)N5)nc(OC[C@@]45CCCN4C[C@H](F)C5)nc3c2F)n1	> 1 µM	1.03 µM	0.006 µM	7.4 °C	2.2 °C	
N#Cc1c(N)sc2c(F)ccc(-c3cc4nc(OC[C@@]56CCCN5C[C@H](F)C6)nc(N5C[C@H]6CC[C@@H](C5)N6)c4cc3Cl)c12	0.0116 µM	0.0429 µM	0.0015 µM	16 °C	9.4 °C	
CN1CCC[C@H]1COc1nc(N2C[C@H]3CC[C@@H](C2)N3)c2cc(Cl)c(-c3ccc(F)c4sc(N)c(C#N)c34)c(F)c2n1	0.017 µM	0.138 µM	0.0013 µM	17.1 °C	10.3 °C	
N#Cc1c(N)sc2c(F)ccc(-c3c(Cl)cc4c(N5C[C@H]6CC[C@@H](C5)N6)nc(OC[C@@]56CCCN5C[C@H](F)C6)nc4c3F)c12	0.0042 µM	0.0043 µM	0.00098 µM	20.2 °C	13.4 °C	IC50 [6]: 0.0586 µM; IC50 [9]: 0.0151 µM; IC50 [10]: 0.0142 µM; IC50 [11]: 0.0334 µM; IC50 [12]: 0.0014 µM; IC50 [13]: 0.0012 µM; IC50 [14]: 0.0075 µM; IC50 [16]: 0.0002 µM; Ratio IC50 [17]: >100; IC50 [18]: 1.89 µM; IC50 [19]: 0.0034 µM; IC50 [21]: 3.44 µM
Nc1cc2ccccc2c(-c2c(Cl)cc3c(N4C[C@H]5CC[C@@H](C4)N5)nc(OC[C@@]45CCCN4C[C@H](F)C5)nc3c2F)n1	> 1 µM	2.97 µM	0.0128 µM	4.3 °C	0.8 °C	
Cc1cc(N)nc(-c2c(Cl)cc3c(N4CCNC[C@@H]4C)nc(OC[C@@H]4CCCN4C)nc3c2F)c1C(F)(F)F	> 1 µM	> 10 µM	0.0769 µM	2.6 °C	1.4 °C	
Cc1cc(N)nc(-c2c(Cl)cc3c(N4C[C@H]5CC[C@@H](C4)N5)nc(OC[C@@]45CCCN4C[C@H](F)C5)nc3c2F)c1C(F)(F)F	0.153 µM	0.0899 µM	0.0021 µM	11.7 °C	5.2 °C	
Cc1cc(N)nc(-c2c(Cl)cc3c(N4C[C@H]5CC[C@@H](C4)N5)nc(OC[C@@H]4CCCN4C)nc3c2F)c1C(F)(F)F	> 1 µM	0.941 µM	0.0035 µM	7.3 °C	1.9 °C	Ratio IC50 [22]: > 286
